Measurements: ChEMBL document CHEMBL3603779, “Identification and Optimization of Benzimidazole Sulfonamides as Orally Bioavailable Sphingosine 1-Phosphate Receptor 1 Antagonists with in Vivo Activity” (J Med Chem, 2015)
pEC50: −log10 of the molar value. Activity calls are given as the source filed them. The rule behind the calls is not given here.

How the values were obtained:
[1] = Oral bioavailability in Han Wistar rat at 5 to 10 mg/kg by LC-MS/MS method; type: ADME, organism-based; settings: in vivo
[2] = biological target: T1, Cytochrome P450 2B6 (Homo sapiens, UniProt P20813); experiment: Induction of CYP2B6 activation in human hepatocytes at 0.2 to 20 uM incubated for 48 hrs using bupropion substrate; type: ADME, cell-based, Hepatocyte
T1 sequence (P20813 whole entry): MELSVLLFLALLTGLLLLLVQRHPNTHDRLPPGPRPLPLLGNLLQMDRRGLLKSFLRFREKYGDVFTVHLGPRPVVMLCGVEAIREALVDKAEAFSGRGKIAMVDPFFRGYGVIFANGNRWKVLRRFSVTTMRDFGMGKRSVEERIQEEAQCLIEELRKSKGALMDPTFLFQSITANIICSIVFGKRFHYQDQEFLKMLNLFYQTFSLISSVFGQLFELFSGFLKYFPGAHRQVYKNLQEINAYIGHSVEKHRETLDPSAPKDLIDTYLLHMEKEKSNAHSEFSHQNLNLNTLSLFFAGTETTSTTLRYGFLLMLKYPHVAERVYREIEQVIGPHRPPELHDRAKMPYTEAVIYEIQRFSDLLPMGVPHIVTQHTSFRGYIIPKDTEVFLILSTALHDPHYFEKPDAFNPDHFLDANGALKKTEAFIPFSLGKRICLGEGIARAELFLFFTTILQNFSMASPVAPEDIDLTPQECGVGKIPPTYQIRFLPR
Method in brief: (§1)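 Primary human hepatocytes seeded on collagen and cultured in collagen-Matrigel sandwich. On day 3 they are treated for 48 h with DMSO, test compound at varying concentrations, or reference inducer (3-methylcholanthrene for CYP1A2, phenobarbital for CYP2B6, rifampicin for CYP3A4/5). Probe substrates are then added (phenacetin, bupropion, testosterone) and marker metabolites quantified (acetaminophen, hydroxybupropion, 6-β-hydroxytestosterone).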

[3] = biological target: Sphingosine 1-phosphate receptor 1 (Mus musculus) (UniProt O08530); experiment: Antagonist activity against mouse S1P1 receptor expressed in human U2OS cells co-expressing GFP assessed as inhibition of S1P-induced receptor translocation; type: cell-based
[4] = Clearance in Han Wistar rat at 2 to 4 mg/kg, iv by LC-MS/MS method; type: ADME, organism-based; settings: in vivo
[5] = biological target: Cytochrome P450 3A4 (Homo sapiens, UniProt P08684); experiment: Induction of CYP3A4 activation in human hepatocytes at 0.2 to 20 uM incubated for 48 hrs using testosterone substrate; type: ADME, cell-based, Hepatocyte; method in brief: as §1
[6] = biological target: T2, Cytochrome P450 3A5 (Homo sapiens, UniProt P20815); experiment: Induction of CYP3A5 activation in human hepatocytes at 2 uM incubated for 48 hrs using testosterone substrate; type: ADME, cell-based, Hepatocyte; method in brief: as §1
[7] = Intrinsic clearance in human liver microsomes pre-incubated at 37 degC for 5 mins before NADPH addition by LCMS/MS method; type: ADME; settings: read-out: CLH
[8] = biological target: T3, Cytochrome P450 1A2 (Homo sapiens, UniProt P05177); experiment: Induction of CYP1A2 activation in human hepatocytes at 0.2 to 20 uM incubated for 48 hrs using phenacetin substrate; type: ADME, cell-based, Hepatocyte; method in brief: as §1
T3 sequence (P05177 whole entry): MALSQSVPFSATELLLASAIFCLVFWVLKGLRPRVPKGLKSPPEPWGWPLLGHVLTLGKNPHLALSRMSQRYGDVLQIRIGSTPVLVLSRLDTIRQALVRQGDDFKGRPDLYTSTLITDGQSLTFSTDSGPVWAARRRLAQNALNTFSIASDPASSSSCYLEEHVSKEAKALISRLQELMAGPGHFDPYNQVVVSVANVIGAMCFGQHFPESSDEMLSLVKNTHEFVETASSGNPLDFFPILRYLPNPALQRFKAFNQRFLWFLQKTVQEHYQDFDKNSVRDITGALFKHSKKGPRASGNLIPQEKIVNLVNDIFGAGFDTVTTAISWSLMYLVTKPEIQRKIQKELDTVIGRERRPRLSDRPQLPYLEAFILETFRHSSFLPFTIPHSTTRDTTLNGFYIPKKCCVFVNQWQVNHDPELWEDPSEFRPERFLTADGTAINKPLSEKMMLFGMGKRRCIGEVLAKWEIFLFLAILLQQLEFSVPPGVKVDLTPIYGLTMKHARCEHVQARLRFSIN

[9] = biological target: Sphingosine 1-phosphate receptor 1 (Homo sapiens, UniProt P21453); experiment: Antagonist activity against human S1P1 receptor expressed in human U2OS cells co-expressing GFP assessed as inhibition of S1P-induced receptor translocation; type: cell-based
Method in brief: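 Cellular S1P1 translocation (internalization) assay with antagonist; EC50 reported as mean of at least three separate determinations ± standard deviation.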

[10] = biological target: T2, Cytochrome P450 3A5; experiment: Induction of CYP3A5 activation in human hepatocytes at 0.2 to 20 uM incubated for 48 hrs using testosterone substrate; type: ADME, cell-based, Hepatocyte; method in brief: as §1

T2 sequence (P20815 whole entry): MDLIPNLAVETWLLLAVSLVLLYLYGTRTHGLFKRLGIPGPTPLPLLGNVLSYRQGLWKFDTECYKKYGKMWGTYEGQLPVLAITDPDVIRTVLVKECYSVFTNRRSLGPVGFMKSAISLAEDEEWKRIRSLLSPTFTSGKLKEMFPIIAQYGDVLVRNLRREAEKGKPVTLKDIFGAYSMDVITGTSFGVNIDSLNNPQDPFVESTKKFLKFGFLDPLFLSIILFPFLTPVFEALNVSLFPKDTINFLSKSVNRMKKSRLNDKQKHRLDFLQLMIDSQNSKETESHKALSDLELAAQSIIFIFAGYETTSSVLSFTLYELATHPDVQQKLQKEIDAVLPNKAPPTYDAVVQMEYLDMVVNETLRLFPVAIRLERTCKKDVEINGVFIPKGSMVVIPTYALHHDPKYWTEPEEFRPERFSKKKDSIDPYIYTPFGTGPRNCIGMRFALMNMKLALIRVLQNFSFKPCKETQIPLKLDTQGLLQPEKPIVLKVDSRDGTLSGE
Sphingosine 1-phosphate receptor 1, sequence (P21453 whole entry): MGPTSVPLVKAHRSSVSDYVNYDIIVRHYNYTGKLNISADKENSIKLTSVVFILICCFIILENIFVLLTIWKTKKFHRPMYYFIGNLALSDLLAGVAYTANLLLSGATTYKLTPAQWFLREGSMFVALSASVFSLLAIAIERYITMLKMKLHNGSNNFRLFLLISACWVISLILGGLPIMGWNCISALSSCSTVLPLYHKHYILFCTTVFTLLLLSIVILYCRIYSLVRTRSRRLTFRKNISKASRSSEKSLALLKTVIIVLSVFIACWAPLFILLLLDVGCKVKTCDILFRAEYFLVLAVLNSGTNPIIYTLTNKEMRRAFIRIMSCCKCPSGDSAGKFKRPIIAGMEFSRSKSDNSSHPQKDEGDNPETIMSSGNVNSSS
Sphingosine 1-phosphate receptor 1 (Mus musculus), sequence (O08530 whole entry): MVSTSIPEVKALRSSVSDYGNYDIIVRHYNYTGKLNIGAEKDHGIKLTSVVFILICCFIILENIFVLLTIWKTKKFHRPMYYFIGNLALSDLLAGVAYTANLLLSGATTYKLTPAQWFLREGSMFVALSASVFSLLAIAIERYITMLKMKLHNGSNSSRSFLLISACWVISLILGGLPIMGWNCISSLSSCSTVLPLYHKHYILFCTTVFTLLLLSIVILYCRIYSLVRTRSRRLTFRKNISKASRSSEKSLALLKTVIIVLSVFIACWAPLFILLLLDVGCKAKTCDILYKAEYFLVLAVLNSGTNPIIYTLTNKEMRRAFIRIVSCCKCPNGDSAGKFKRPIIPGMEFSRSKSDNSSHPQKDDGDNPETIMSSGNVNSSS
Cytochrome P450 3A4, sequence (P08684 whole entry): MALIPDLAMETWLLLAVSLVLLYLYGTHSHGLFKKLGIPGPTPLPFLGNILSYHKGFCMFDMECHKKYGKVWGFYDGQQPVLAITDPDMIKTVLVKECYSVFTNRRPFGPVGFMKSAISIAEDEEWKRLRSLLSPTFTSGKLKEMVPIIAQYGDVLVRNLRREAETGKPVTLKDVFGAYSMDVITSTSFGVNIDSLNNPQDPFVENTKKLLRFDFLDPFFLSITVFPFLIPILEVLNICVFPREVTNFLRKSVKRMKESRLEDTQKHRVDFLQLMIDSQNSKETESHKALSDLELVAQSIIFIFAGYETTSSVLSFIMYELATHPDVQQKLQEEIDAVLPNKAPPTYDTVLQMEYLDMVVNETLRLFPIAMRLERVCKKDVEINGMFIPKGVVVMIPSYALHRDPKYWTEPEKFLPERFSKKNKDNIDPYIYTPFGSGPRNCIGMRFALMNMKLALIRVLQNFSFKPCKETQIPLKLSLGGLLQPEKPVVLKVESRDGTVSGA

bioavailability [1]: 43%
Activity [2]: Not Active
inhibition [3]: Active
clearance [4]: 33 mL/min/kg
Activity [5]: Dose-dependent effect
Activity [6]: Active
microsomal CLint [7]: > 100 µL/min/mg
Activity [8]: Not Active
pEC50 [9]: 8.30
Activity [10]: Dose-dependent effect
SMILES: CCn1c([C@@H](C)NS(=O)(=O)c2ccc(Cl)cc2)nc2ccc(C(F)(F)F)cc21
